Source: ChEMBL document CHEMBL1148507, “Discovery of a novel, orally active, small molecule gonadotropin-releasing hormone (GnRH) receptor antagonist” (J Med Chem, 2006)
pIC50, pKi: −log10 of the molar value.

What was measured:
[1] = Inhibition KCl-stimulated calcium channel activity
[2] = molecular target: Sodium-dependent noradrenaline transporter (Homo sapiens, UniProt P23975); experiment: Binding affinity to human NE transporter
How it was run: (§1)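 Selectivity panel of 54 assays (ion channels, GPCRs, monoamine transporters) run at Cerep; Ki determined for hits at 10 µM; human isoform where marked.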

[3] = Oral bioavailability in Sprague-Dawley rat at 5 mg/kg, iv and 20 mg/kg, po; format: ADME, organism-based; conditions: in vivo
How it was run: (§2)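 Intact male rats with indwelling jugular vein catheters, recovered overnight; single dose 5 mg/kg i.v. (5 mg/mL in 70% PEG400/30% H2O) or 20 mg/kg p.o. (20 mg/mL suspension in 0.5% CMC). Plasma by C18 HPLC, 50-70% ACN gradient in 10 mM ammonium phosphate pH 7, UV 260 nm; noncompartmental parameters; F = AUCp.o./AUCi.v.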

[4] = molecular target: Muscarinic acetylcholine receptor M4 (Homo sapiens, UniProt P08173); experiment: Binding affinity to human M4 receptor; how it was run: as §1
[5] = molecular target: Cytochrome P450 1A2 (Homo sapiens, UniProt P05177); experiment: Inhibition of CYP1A2; format: ADME
[6] = molecular target: T1, Voltage-gated L-type calcium channel (Homo sapiens, UniProt Q13936+Q13698+Q01668+O60840); experiment: Binding affinity to DHP site of L type calcium channel; format: protein assay; how it was run: as §1
[7] = molecular target: 5-hydroxytryptamine receptor 2C (Homo sapiens, UniProt P28335); experiment: Binding affinity to human 5HT2C receptor; how it was run: as §1
[8] = molecular target: Sodium-dependent dopamine transporter (Homo sapiens, UniProt Q01959); experiment: Binding affinity to human DA transporter; how it was run: as §1
[9] = molecular target: Substance-P receptor (Homo sapiens, UniProt P25103); experiment: Binding affinity to human NK1 receptor; how it was run: as §1
[10] = molecular target: Sodium-dependent serotonin transporter (Homo sapiens, UniProt P31645); experiment: Binding affinity to human 5HT transporter; how it was run: as §1
[11] = molecular target: T2, Gonadotropin-releasing hormone receptor (Rattus norvegicus, UniProt P30969); experiment: Antagonist activity at rat pituitary GnRH receptor assessed as inhibition of GnRH-stimulated inositol phosphate accumulation; format: functional; conditions: in the assay text read “recombinant rat” for “rat pituitary”
How it was run: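 Rat receptor functional assay run against 100 nM GnRH; total inositol phosphate accumulation measured; IC50 with Hill coefficient derived.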

[12] = molecular target: T1, Voltage-gated L-type calcium channel; experiment: Binding affinity to L type calcium channel; format: protein assay; how it was run: as §1
[13] = molecular target: Cytochrome P450 2D6 (Homo sapiens, UniProt P10635); experiment: Inhibition of CYP2D6; format: ADME
[14] = molecular target: Kappa-type opioid receptor (Homo sapiens, UniProt P41145); experiment: Binding affinity to kappa opiate receptor; how it was run: as §1
[15] = molecular target: Cytochrome P450 2C9 (Homo sapiens, UniProt P11712); experiment: Inhibition of CYP2C9; format: ADME
[16] = molecular target: D(3) dopamine receptor (Homo sapiens, UniProt P35462); experiment: Binding affinity to human D3 receptor; how it was run: as §1
[17] = molecular target: 5-hydroxytryptamine receptor 7 (Homo sapiens, UniProt P34969); experiment: Binding affinity to human 5HT7 receptor; how it was run: as §1
[18] = molecular target: D(1A) dopamine receptor (Homo sapiens, UniProt P21728); experiment: Binding affinity to human D1 receptor; how it was run: as §1
[19] = test system: Rattus norvegicus; experiment: Suppression of luteinizing hormone levels to below 0.12 mIU/mL in po dosed castrated Sprague-Dawley rat; format: ADME, organism-based; conditions: in vivo
How it was run: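 Male SD rats (200-225 g) castrated under halothane, 14 days recovery, jugular cannulated; basal bleed then single oral dose 5.0, 20, 50 or 100 mg/kg in 0.5% CMC, n = 6/dose; serial plasma LH by coated-tube RIA, detection limit 0.12 mIU/mL; mean ± SEM.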

[20] = molecular target: Adenosine receptor A3 (Homo sapiens, UniProt P0DMS8); experiment: Binding affinity to human A3 receptor; how it was run: as §1
[21] = molecular target: Muscarinic acetylcholine receptor M1 (Homo sapiens, UniProt P11229); experiment: Binding affinity to human M1 receptor; how it was run: as §1
[22] = test system: Rattus norvegicus; experiment: Suppression of testosterone level to below 0.5 ng/mL castrate level for 12 hrs in po dosed gonad intact Sprague-Dawley rat; format: ADME, organism-based; conditions: in vivo
How it was run: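 Single-housed intact male SD rats (300-325 g), jugular cannulated 3 days prior; basal bleed 7:00-7:30 am, then single oral dose 5.0, 25, 50 or 100 mg/kg in 0.5% CMC suspension, n = 6/dose; serial heparinized plasma; testosterone by coated-tube RIA; castrate level <0.5 ng/mL; mean ± SEM.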

[23] = Half life in Sprague-Dawley rat at 5 mg/kg, iv or 20 mg/kg, po; format: ADME, organism-based; conditions: in vivo; how it was run: as §2
[24] = molecular target: Histamine H2 receptor (Homo sapiens, UniProt P25021); experiment: Binding affinity to H2 receptor; how it was run: as §1
[25] = Volume of distribution in Sprague-Dawley rat at 5 mg/kg, iv or 20 mg/kg, po; format: ADME, organism-based; conditions: in vivo, read-out: Vdss; how it was run: as §2
[26] = molecular target: Cytochrome P450 3A4 (Homo sapiens, UniProt P08684); experiment: Inhibition of CYP3A4; format: ADME
[27] = molecular target: Type-1 angiotensin II receptor (Homo sapiens, UniProt P30556); experiment: Binding affinity to human AT1 receptor; how it was run: as §1
[28] = molecular target: Cytochrome P450 2C19 (Homo sapiens, UniProt P33261); experiment: Inhibition of CYP2C19; format: ADME
[29] = molecular target: 5-hydroxytryptamine receptor 2A (Homo sapiens, UniProt P28223); experiment: Binding affinity to human 5HT2A receptor; how it was run: as §1
[30] = molecular target: D(4) dopamine receptor (Homo sapiens, UniProt P21917); experiment: Binding affinity to human D4.4 receptor; how it was run: as §1
[31] = molecular target: T2, Gonadotropin-releasing hormone receptor; experiment: Binding affinity to rat pituitary GnRH receptor
[32] = Clearance in Sprague-Dawley rat at 5 mg/kg, iv or 20 mg/kg, po; format: ADME, organism-based; conditions: in vivo; how it was run: as §2
[33] = molecular target: Mu-type opioid receptor (Homo sapiens, UniProt P35372); experiment: Binding affinity to human mu opiate receptor; how it was run: as §1
[34] = molecular target: T1, Voltage-gated L-type calcium channel; experiment: Binding affinity to diltiazem site of L type calcium channel; format: protein assay; how it was run: as §1
[35] = molecular target: Platelet-activating factor receptor (Homo sapiens, UniProt P25105); experiment: Binding affinity to PAF; how it was run: as §1
Sequence of Platelet-activating factor receptor (P25105 whole entry): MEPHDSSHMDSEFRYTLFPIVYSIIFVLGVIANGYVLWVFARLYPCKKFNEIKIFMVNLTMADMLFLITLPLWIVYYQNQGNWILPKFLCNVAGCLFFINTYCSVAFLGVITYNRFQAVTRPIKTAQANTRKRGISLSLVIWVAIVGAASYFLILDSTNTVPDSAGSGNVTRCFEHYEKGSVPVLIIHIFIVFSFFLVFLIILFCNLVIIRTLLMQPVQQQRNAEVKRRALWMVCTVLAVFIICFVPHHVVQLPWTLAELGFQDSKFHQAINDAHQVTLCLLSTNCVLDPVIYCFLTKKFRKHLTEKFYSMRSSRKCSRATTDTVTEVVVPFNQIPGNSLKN

T2 sequence (P30969 whole entry): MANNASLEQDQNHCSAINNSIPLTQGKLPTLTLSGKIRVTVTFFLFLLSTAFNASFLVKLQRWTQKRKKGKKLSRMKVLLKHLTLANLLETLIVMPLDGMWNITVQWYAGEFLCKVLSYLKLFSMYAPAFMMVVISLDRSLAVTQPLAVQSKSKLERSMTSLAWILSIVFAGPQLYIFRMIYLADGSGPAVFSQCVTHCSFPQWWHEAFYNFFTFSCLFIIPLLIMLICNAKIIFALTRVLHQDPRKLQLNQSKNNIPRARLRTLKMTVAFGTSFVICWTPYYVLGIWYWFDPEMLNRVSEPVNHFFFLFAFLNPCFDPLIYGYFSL
Sequence of Cytochrome P450 2C19 (P33261 whole entry): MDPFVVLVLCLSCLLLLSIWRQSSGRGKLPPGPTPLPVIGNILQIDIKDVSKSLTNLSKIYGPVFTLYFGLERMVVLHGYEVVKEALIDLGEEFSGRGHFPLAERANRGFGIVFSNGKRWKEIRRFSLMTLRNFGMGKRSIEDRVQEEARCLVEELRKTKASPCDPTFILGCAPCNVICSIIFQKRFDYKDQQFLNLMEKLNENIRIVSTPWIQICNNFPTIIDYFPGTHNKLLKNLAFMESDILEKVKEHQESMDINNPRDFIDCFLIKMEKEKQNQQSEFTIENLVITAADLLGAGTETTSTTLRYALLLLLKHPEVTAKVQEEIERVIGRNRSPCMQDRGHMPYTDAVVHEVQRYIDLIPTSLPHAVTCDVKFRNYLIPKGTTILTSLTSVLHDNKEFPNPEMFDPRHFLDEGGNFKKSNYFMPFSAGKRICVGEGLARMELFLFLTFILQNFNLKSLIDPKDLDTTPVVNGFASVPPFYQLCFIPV
Sequence of Cytochrome P450 2D6 (P10635 whole entry): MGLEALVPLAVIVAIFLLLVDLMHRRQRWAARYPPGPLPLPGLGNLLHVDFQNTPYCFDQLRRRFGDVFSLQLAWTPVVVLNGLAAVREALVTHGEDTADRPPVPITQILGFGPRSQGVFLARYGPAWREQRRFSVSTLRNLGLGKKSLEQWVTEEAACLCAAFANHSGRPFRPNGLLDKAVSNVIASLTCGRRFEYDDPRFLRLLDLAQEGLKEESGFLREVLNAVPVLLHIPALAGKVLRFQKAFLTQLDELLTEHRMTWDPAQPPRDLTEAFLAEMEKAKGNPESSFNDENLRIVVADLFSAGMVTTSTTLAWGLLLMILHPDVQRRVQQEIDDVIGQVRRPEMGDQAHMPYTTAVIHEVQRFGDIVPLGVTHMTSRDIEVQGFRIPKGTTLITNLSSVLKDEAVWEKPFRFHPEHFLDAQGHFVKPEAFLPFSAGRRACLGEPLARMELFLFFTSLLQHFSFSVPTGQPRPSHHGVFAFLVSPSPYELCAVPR
Sequence of Type-1 angiotensin II receptor (P30556 whole entry): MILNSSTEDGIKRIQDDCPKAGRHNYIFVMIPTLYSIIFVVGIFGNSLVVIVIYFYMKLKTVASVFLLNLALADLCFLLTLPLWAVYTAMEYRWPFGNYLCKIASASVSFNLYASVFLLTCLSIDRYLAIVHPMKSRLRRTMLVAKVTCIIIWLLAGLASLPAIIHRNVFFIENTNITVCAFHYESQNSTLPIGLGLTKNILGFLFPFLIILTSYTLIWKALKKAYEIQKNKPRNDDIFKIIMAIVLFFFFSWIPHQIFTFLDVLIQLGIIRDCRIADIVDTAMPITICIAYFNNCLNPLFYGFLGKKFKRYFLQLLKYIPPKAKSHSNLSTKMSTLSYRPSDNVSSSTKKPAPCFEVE
Sequence of Sodium-dependent dopamine transporter (Q01959 whole entry): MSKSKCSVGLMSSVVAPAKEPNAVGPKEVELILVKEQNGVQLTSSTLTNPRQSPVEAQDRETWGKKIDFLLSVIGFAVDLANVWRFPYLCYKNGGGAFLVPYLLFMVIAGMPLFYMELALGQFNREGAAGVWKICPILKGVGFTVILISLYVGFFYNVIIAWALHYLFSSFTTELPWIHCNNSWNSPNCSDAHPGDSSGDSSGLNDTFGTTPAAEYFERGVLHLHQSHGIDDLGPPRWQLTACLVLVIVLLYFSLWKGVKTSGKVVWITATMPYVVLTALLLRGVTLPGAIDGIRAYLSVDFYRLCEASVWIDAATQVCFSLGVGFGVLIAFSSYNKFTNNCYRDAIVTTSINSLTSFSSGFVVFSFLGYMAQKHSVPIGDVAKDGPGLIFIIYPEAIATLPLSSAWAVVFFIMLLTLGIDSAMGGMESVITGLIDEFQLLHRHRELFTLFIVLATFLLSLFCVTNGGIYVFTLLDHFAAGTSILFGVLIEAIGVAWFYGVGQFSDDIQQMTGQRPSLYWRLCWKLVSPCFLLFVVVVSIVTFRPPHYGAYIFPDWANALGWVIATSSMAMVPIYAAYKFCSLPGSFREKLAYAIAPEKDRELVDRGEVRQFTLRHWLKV
Sequence of Muscarinic acetylcholine receptor M1 (P11229 whole entry): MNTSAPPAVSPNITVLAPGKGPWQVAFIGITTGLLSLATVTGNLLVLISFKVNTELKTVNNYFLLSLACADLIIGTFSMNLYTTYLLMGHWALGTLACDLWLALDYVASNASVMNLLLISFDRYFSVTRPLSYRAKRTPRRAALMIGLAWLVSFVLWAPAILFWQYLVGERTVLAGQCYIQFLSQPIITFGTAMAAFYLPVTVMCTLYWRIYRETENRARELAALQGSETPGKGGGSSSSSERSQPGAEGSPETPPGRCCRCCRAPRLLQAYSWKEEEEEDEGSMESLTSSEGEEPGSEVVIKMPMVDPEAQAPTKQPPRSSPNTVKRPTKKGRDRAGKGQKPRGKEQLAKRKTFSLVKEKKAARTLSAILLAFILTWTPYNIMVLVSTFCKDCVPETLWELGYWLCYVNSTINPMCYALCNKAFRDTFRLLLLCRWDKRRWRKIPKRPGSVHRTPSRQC
Sequence of Kappa-type opioid receptor (P41145 whole entry): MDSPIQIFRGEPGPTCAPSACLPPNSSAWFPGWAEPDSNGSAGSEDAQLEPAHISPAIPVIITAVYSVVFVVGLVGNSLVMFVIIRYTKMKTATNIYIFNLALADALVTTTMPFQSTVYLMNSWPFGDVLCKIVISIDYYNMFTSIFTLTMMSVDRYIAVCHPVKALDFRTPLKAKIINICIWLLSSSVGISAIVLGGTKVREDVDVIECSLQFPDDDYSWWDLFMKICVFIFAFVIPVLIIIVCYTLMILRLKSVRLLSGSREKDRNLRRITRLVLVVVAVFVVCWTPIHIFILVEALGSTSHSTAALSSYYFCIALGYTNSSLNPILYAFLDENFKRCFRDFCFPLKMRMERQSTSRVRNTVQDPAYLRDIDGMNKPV
Sequence of 5-hydroxytryptamine receptor 2C (P28335 whole entry): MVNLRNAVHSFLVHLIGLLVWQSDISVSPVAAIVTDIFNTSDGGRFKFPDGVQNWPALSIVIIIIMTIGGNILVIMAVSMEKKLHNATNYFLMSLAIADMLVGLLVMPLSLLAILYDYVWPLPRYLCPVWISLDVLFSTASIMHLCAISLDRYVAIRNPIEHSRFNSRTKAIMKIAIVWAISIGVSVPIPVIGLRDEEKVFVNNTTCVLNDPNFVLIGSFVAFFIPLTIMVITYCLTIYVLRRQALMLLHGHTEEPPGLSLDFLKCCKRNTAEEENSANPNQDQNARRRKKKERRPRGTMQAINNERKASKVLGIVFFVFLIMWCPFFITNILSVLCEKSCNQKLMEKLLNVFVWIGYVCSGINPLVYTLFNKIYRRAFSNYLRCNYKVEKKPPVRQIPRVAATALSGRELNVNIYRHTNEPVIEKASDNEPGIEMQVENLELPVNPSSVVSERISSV
Sequence of Cytochrome P450 2C9 (P11712 whole entry): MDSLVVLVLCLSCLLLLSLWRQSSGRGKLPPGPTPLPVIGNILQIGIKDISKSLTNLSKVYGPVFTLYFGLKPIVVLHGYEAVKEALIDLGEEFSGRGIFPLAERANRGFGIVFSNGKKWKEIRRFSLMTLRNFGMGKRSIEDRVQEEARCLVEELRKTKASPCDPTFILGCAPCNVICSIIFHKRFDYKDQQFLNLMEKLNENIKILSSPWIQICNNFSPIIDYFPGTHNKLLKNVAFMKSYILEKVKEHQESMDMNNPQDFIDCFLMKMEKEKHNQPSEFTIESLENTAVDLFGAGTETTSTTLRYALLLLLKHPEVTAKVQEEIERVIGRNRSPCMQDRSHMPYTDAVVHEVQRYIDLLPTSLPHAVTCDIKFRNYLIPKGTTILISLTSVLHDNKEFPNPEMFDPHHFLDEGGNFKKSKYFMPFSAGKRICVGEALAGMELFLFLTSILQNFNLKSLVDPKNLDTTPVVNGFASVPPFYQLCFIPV
Sequence of Cytochrome P450 1A2 (P05177 whole entry): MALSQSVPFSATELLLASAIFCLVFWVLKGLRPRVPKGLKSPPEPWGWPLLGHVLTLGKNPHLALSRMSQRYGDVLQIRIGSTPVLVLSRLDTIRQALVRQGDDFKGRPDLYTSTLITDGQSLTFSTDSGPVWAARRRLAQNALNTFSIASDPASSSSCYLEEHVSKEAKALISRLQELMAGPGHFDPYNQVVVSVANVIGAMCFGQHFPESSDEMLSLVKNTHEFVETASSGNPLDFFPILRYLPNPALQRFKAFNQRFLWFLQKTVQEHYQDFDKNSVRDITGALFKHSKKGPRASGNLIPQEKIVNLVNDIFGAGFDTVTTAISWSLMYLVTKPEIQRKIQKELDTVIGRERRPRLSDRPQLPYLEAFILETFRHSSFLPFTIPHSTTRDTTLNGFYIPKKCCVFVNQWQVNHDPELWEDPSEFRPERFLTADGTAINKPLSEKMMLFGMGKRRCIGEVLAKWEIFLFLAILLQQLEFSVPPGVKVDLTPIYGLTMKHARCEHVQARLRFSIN

COc1nc(NCCCN2CCOCC2)nc(OC)c1NC(=O)c1ccc(Oc2cc3c(cc2C)CCC3(C)C)o1 gave a pIC50 [1] of 5.20, a pKi [2] of 5.29 and a bioavailability [3] of 26%. It also gave a pKi [4] of 5.43, a pIC50 [5] of under 4.52 and a pKi [6] of 6.84. It also gave a pKi [7] of 6.02, a pKi [8] of 5.74 and a pKi [9] of 5.90. It also gave a pKi [10] of 5.84, a pIC50 [11] of 8.06 and a Ki [12] of 145 nM. The pIC50 [13] was under 4.52, the pKi [14] was 5.71 and the pIC50 [15] was 5.52. For the same compound, the pKi [16] was 5.93, the pKi [17] was 5.76 and the pKi [18] was 5.79. The Activity [19] was “Dose-dependent effect”, the pKi [20] was 6.20 and the pKi [21] was 5.39. The Activity [22] was “Dose-dependent effect”, the half-life [23] was 5.1 h and the pKi [24] was 5.91. It also gave a Vd [25] of 1.1 L/kg, a pIC50 [26] of under 4.52 and a pKi [27] of 5.43. For the same compound, the pIC50 [28] was under 4.52, the pKi [29] was 6.23 and the pKi [30] was 5.60. For the same compound, the pKi [31] was 9.40, the clearance [32] was 5.5 mL/min/kg and the pKi [33] was 5.85. The pKi [34] was 6.43 and the pKi [35] was 5.97.
